Experimental findings from PubChem BioAssay are described below.

The term inhibition denotes the drop in the measured response relative to a control, in per cent.

Molecules are shown by their SMILES. Active and inactive are the calls of the source.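 The calls were made as follows, unless noted: active = inhibition at or above 50% relative to wild type and mutant plate controls; inactive = inhibition below 50%.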

Assay [1] can be described thus: inhibitors of TNFa-induced NFkB p65 translocation, primary screen, imaging, HUVEC, MLSMR starter and 10KST1 sets (AID 438;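 active = inhibition above 20% together with a positive visual image hit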;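 also: compound added about 3h40 before a 20 min TNFalpha stimulation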;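 as to inhibition: signal is the nuclear over cytoplasmic p65 intensity ratio per well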). Particulars: HUVEC TNFa-induced p65 nuclear translocation; cell count: measured here: nuclei count (cytotoxicity indicator), at 2.08 µM; inhibition: at 2 µM, stronger effect = higher value, 0% TNFa-plus-vehicle, 100% no-TNFa wells.
Assay [2] in a line: endothelial E-selectin expression blockers – imaging, HUVEC, immunofluorescence, MLSMR starter and 10KST1 sets, primary screen (AID 487;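 active = visually confirmed hit in the image check and inhibition above 20%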;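 as to inhibition: signal is fraction of cell area covered by stained E-selectin grains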;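 as to nuclei count: 100% = median nuclei count of all wells on the same plate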). Particulars: HUVEC TNFalpha-induced E-selectin immunofluorescence imaging, at 2 µM; inhibition: stronger effect = higher value; nuclei count: measured here: cell number, toxicity.
Assay [3] is described as follows: Primary imaging screen for DUSP6 inhibitors that restore phospho-Erk in transfected HeLa cells, chemical complementation (AID 609;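 active = compounds giving at least 50% inhibition in the cell-based MKP-3 phosphatase rescue imaging test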;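 as to inhibition: phospho-Erk level distribution per well compared with pooled transfected vehicle control wells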). Particulars: HeLa MKP-3 transfected, phospho-Erk imaging KS statistic, at 10 µM, cells stimulated with TPA for 15 min.
Assay [4] deals with Dual specificity protein phosphatase 6 (Homo sapiens) (UniProt Q16828). The assay is described as above. Particulars: HeLa MKP-3 transfected, phospho-Erk imaging KS statistic; at 10 µM; stronger effect = higher value; cells stimulated with TPA for 15 min.
Dual specificity protein phosphatase 6 (Homo sapiens), sequence (Q16828 whole entry, looked up): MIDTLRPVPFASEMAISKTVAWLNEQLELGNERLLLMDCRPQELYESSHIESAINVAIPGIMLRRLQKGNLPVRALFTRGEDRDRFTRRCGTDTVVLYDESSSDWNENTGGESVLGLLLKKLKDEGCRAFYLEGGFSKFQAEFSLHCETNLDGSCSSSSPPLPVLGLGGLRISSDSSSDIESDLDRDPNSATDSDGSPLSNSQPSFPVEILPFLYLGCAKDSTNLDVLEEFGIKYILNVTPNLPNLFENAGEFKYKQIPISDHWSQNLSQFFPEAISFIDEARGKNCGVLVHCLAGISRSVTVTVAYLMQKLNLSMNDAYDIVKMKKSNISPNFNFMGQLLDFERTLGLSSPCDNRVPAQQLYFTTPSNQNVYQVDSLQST
The target of assay [5] is Voltage-gated potassium channel subunit beta-2 (Rattus norvegicus) (UniProt P62483). Put plainly: inhibitors of rat Kvbeta2 reductase activity – biochemical, NADPH fluorescence, primary screen (AID 622;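 active = fluorescence slope higher than the sample average by over 3 SD, cut at about -0.22 in these data, passing the limit was not always enough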;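 also: slope of raw intensity against log time taken from 70 to 1610 s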). Particulars: recombinant KvBeta, 4-cyanobenzaldehyde reduction, at 10 µM, stronger effect = higher value.
Voltage-gated potassium channel subunit beta-2 (Rattus norvegicus), sequence (P62483 whole entry, looked up): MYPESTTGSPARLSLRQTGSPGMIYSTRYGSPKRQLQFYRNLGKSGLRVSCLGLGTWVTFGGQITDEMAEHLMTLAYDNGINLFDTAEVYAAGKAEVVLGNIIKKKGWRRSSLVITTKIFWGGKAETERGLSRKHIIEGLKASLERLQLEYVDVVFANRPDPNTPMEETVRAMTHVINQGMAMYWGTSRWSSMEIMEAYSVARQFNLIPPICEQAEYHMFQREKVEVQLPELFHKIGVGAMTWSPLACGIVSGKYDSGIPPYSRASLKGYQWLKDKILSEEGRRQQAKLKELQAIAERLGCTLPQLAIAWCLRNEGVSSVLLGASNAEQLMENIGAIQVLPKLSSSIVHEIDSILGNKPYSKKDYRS
For assay [6] the target is unchanged. Briefly: enhancers of rat Kvbeta2 NADPH turnover – biochemical, NADPH fluorescence, primary screen (AID 623;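 active = NADPH fluorescence slope more negative than the mean of all samples by about 3 SD, 99.7% confidence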;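 also: fluorescence intensity change per second fitted from 20 to 320 s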). As to conditions: Recombinant KvBeta, NADPH fluorescence decrease slope, 10 min; at 10 µM; stronger effect = lower value.
Assay [7] addresses Alpha-2C adrenergic receptor (Homo sapiens) (UniProt P18825). Briefly: compounds altering alpha2C-coupled GIRK flux – cell-based, HEK293 alpha2C/GIRK1/2, thallium flux, primary screen (AID 624;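 active = fluorescence slope after compound addition differing from the mean of all screened samples at 99.7% confidence, in either direction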;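 also: slope of fluorescence ratio to pre-addition baseline per second over 15 to 24 s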). Particulars: thallium flux BTC fluorescence, at 10 µM, actives lie on both sides.
A short description of assay [8]: inhibitors of larval lipid processing in zebrafish, primary screen, whole organism, PED6 fluorescence, gall bladder and intestine (AID 686;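 active = a full or partial loss of lipid-probe fluorescence in the fish gall bladder, intestine or both, judged by eye; inactive = no fluorescence loss, or compound toxic to the fish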;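 also: larvae 5 to 7 days old with five fish per well; signal comes from phospholipase A2 cleavage of quenched PED6 carried via bile; overnight exposure to compound and PED6 before scoring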). As to conditions: Zebrafish larvae PED6 lipid processing, fluorescence scoring; screened at 20 µM (by protocol). In a few lines:
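Test system – live zebrafish larvae aged 5-7 days, whole organism · Buffer or medium – E3 fish medium · Reagent – quenched phospholipase substrate PED6, 100 nM final, ingested by larvae · Doses – 20 µM single dose · Incubation – overnight compound and PED6 incubation · Technique – visual fluorescence microscopy scoring of gall bladder, gut · Read-out basis – visual per-well fluorescence inhibition score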

Assay [9] is described as follows: loss of swimming-algae plug formation – whole organism, Chlamydomonas reinhardtii, WT vs cilia-less mutant, absorbance, 96-well, primary screen (AID 463189).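 Also: 0% = wild type cc124 cells in DMSO and 100% = ciliumless bld1 mutant cells.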 Particulars: Chlamydomonas reinhardtii gravitaxis, OD600 absorbance, 2 days; at 10 µM; stronger effect = higher value.
Setting [10] is: measured here: cell density z-score.
Where [11] appears, read: measured here: nuclear c-Myc green intensity z-score.
Setting [12] is: measured here: nuclear pErk red intensity z-score, stronger effect = higher value.

Alpha-2C adrenergic receptor (Homo sapiens), sequence (P18825 whole entry, looked up): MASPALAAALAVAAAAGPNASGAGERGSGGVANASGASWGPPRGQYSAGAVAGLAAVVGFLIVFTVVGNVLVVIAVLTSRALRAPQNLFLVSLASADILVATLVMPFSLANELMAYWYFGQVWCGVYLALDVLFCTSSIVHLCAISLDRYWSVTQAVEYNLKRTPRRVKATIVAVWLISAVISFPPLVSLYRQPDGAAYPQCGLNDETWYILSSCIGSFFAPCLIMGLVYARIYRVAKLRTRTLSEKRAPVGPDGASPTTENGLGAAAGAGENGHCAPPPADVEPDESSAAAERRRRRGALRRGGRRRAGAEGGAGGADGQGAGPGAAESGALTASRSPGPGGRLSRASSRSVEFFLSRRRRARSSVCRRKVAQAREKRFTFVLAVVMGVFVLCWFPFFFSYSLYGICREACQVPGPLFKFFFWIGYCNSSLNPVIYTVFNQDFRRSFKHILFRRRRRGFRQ

On to `NS(=O)(=O)c1ccc(-c2ccc(C=NC3CCS(=O)(=O)C3)o2)cc1` (stereo unspecified), for which the cell count in [1] was 576. Moreover, the inhibition is 0.1% (inactive) in assay [1], -53.9% (inactive) in assay [2], -4.7% (inactive) in assay [4] and -10.3% (inactive) in assay [9]. The molecule further gave a nuclei count in assay [2] of 94%. Besides, the z-score in [3] (setting [10]) is -1.97; in assay [3] (setting [11]) it was 0.0247; in assay [3] (setting [12]), 1.53. For the same molecule, the fluorescence slope in [5] was -0.59 (inactive). Also, the NADPH fluorescence slope in [6] is -5.6e-05 (inactive). Besides, the slope in [7] was 0.00467 (inactive). For the same molecule, the call in assay [8] was inactive.
For `Cc1cc(OCCN2CCOCC2)nc2ccccc12`, the cell count in assay [1] was 358. Also, the inhibition is -29.5% (inactive) in assay [1], -231% (inactive) in assay [2], -10.5% (inactive) in assay [4] and 22.7% (inactive) in assay [9]. Also, the nuclei count in assay [2] was 135%. For the same molecule, the z-score in [3] (setting [10]) is 0.234; in [3] (setting [11]), -1.97; in assay [3] (setting [12]), -1.2. Further, the fluorescence slope in [5] was -0.431 (inactive). Further, in [6], the NADPH fluorescence slope was -9.4e-05 (inactive). Besides, the slope in assay [7] was 0.00613 (inactive). Also, in [8], the molecule was classed as inactive.
Consider `Cc1cc(COc2ccccc2OCCN2CCN(C)CC2)no1`, for which the cell count in assay [1] was 551. The inhibition in [1] was -2.5% (inactive); in assay [2] it was -128% (inactive); in [4], 5.95% (inactive); in assay [9], 9.35% (inactive). In addition, the nuclei count in assay [2] turned out to be 134%. The z-score in assay [3] (setting [10]) is 0.378; in assay [3] (setting [11]), -1.63; in assay [3] (setting [12]), 0.134. Also, the fluorescence slope in [5] was -0.514 (inactive). In [6], the NADPH fluorescence slope is -6.1e-05 (inactive). Moreover, the slope in assay [7] was 0.0049 (inactive). Moreover, in assay [8], the call was inactive.
On to `Cc1cccc(C)c1OCC(O)CNS(=O)(=O)c1ccccc1C(=O)N1CCOCC1` (stereo unspecified), for which the cell count in [1] was determined as 458. The inhibition in [1] is 1.5% (inactive); in [2], -196% (inactive); in assay [4] it was 2.71% (inactive); in assay [9], -5.56% (inactive). Also, in assay [2], the nuclei count worked out at 172%. Moreover, the z-score is -0.426 in [3] (setting [10]), 0.519 in assay [3] (setting [11]) and 1.28 in [3] (setting [12]). Besides, in assay [5], the fluorescence slope is -0.387 (inactive). In addition, in assay [6], the NADPH fluorescence slope was -1.1e-05 (inactive). The slope in [7] is 0.00603 (inactive). Besides, in assay [8], the molecule was called inactive.
On to `CCN(CC)c1ccc2cc(-c3nnc(-c4ccncc4)o3)c(=O)oc2c1`, for which the cell count in [1] turned out to be 490. For the same molecule, the inhibition in [1] was -5.2% (inactive); in [2], -87.1% (inactive); in [4] it was 72.4% (inactive); in assay [9], 6.54% (inactive). The molecule also displayed a nuclei count in assay [2] of 137%. For the same molecule, the results for the z-score in assay [3] (setting [10]), in assay [3] (setting [11]) and in assay [3] (setting [12]) were -0.456, 1.6 and 0.914, respectively. Further, the fluorescence slope in [5] is -0.436 (inactive). In addition, the NADPH fluorescence slope in assay [6] was -0.000104 (inactive). For the same molecule, in [7], the slope was 0.00165 (inactive). Also, the result in assay [8] was inactive.
Turning to `CSc1nc(N2CCCC2)c2c(c1C#N)CC(C)(C)OC2`, the cell count in assay [1] was 568. Moreover, the inhibition in assay [1] was -4.5% (inactive); in assay [2], -28.5% (inactive); in [4], 5.65% (inactive); in [9] it was 10.3% (inactive). In assay [2], this molecule returned a nuclei count of 171%. Besides, the figures for the z-score in assay [3] (setting [10]), in assay [3] (setting [11]) and in [3] (setting [12]) were 0.89, -1.74 and 0.374, respectively. The fluorescence slope in assay [5] is -0.314 (inactive). In addition, the NADPH fluorescence slope in assay [6] is 8.2e-06 (inactive). Also, the slope in assay [7] was 0.00565 (inactive). Further, the molecule was classed as inactive in assay [8].
On to `CCOC(=O)C(NC=O)(NC(C)(C)C)C(=O)OCC`, for which, in assay [1], the cell count amounted to 520. Besides, the inhibition is -16.1% (inactive) in assay [1], -227% (inactive) in assay [2], -8.95% (inactive) in assay [4] and -1.22% (inactive) in assay [9]. Also, in assay [2], the nuclei count came out at 188%. For the same molecule, the z-score in assay [3] (setting [10]) is -0.692; in assay [3] (setting [11]), 0.27; in [3] (setting [12]) it was 0.909. The fluorescence slope in assay [5] is -0.493 (inactive). The NADPH fluorescence slope in [6] is -5.5e-05 (inactive). Moreover, the slope in assay [7] is 0.00503 (inactive). For the same molecule, in assay [8], the result was inactive.
